Active and inactive are the calls of the source. The calls are words filed in the database; no cut-off is given here.
Experiments:
[1] = system: MCF7; experiment: Photocytotoxicity against human MCF7 cells assessed as reduction in cell viability incubated for 1 hr under dark condition followed by washout and measured after 24 hrs by MTT assay; format: functional
How it was run: (§1)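 Cells (MCF7, A549, HeLa) incubated 1 h with compound (BB probes 0–32 μM, Br-DAPI 0–64 μM) and washed once. Light arms: 480 nm (15 min, 2.3 J cm⁻²) with or without UV (5 min, 8.0 J cm⁻²), or UV only; dark controls unilluminated. Cells kept overnight in growth medium, then MTT read 24 h post-treatment. CC50 taken relative to untreated cells. n = 3.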

[2] = system: MCF7; experiment: Induction of DNA damage in human MCF7 cells assessed as double strand breaks by measuring pink foci formation in nucleus at 3 uM incubated for 2 hrs followed by irradiation with 8 J/cm^2 UV irradiation for 5 mins by gammaH2A.X antibody/Alexa 488/DAPI staining based fluorescence analysis; format: functional, cell-based
How it was run: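 MCF7 cells treated with compound at 3 μM, then illuminated with 480 nm (15 min, 2.3 J cm⁻²) plus UV (5 min, 8.0 J cm⁻²), or with UV alone. Left 2 h, fixed, stained with Alexa 488-tagged γH2AX antibody and DAPI counterstain. Nuclear foci imaged.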

[3] = system: MCF7; experiment: Photocytotoxicity against human MCF7 cells assessed as reduction in cell viability incubated for 1 hr followed by washout and irradiation with 8 J/cm^2 UV irradiation for 5 mins and measured after 24 hrs by MTT assay; format: functional; conditions: MCF7, light or radiation study; how it was run: as §1
[4] = system: Calf thymus DNA; experiment: Binding affinity to calf thymus DNA assessed as dissociation constant by fluorescence based analysis; format: nucleic-acid assay, Bos taurus
How it was run: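 Fluorescence titration: compound at 20 μM in PBS pH 7.4, calf thymus DNA added in 10 μM steps until emission plateaued (~60 μM). Excitation 345 nm, emission 350–650 nm. KD obtained by fitting a one-site total saturation binding model (nonspecific binding proportional to ligand). Triplicate independent samples.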

[5] = system: MCF7; experiment: Photocytotoxicity against human MCF7 cells assessed as reduction in cell viability incubated for 1 hr followed by washout and irradiation with 8 J/cm^2 UV irradiation for 5 mins and measured after 24 hrs by MTT assay
[6] = Drug uptake in human MCF7 cells cultured as […] spheroids assessed as increase in green fluorescence in nuclear background at 10 uM incubated overnight under dark condition by DAPI filter based fluorescence analysis; format: ADME, cell-based; conditions: mcf7, 10 µM
[7] = Drug localization in nucleus of human MCF7 cells assessed as increase in cyan fluorescence at 3 uM incubated for 1 hr by DAPI filter based analysis; format: ADME, subcellular; conditions: mcf7, 1 h
[8] = Drug localization in nucleus of human MCF7 cells assessed as increase in cyan fluorescence of 3-bromo-2-(4-carbamimidoylphenyl)-1H-indole-6-carboxamidine excitation at 3 uM incubated for 1 hr in dark by DAPI filter based analysis; format: ADME, subcellular; conditions: mcf7, 1 h
[9] = system: Calf thymus DNA; experiment: Binding affinity to calf thymus DNA assessed as fold change in fluorescence quenching of 3-bromo-2-(4-carbamimidoylphenyl)-1H-indole-6-carboxamidine; format: nucleic-acid assay; conditions: Bos taurus
[10] = Photorelease ability in PBS at pH 7.4 assessed as 3-bromo-2-(4-carbamimidoylphenyl)-1H-indole-6-carboxamidine release by measuring change in emission spectra at 1 uM incubated in presence of CT-DNA and irradiated with 3.1 J/cm^2 mercury lamp light for 20 mins; format: functional
[11] = Aqueous stability of the compound in PBS at pH 7.4 assessed as hydrolysis of carbamate to release 3-bromo-2-(4-carbamimidoylphenyl)-1H-indole-6-carboxamidine at 0.8 uM incubated for 3 hrs by fluorescence based analysis; format: physicochemical; conditions: buffer, pH 7.4, 3 h
[12] = (§2) Stability of compound in human A549 cells assessed as esterase-mediated 3-bromo-2-(4-carbamimidoylphenyl)-1H-indole-6-carboxamidine release by measuring cyan fluorescence at 2 uM incubated for 1 hr followed by compound washout and further incubated for 1 hr on heated microscopic stage by DAPI filter based fluorescence analysis; format: ADME, cell-based; conditions: a549, 1 h
How it was run: (§3)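 Cells incubated with compound (2 μM) for 1 h, washed once with PBS, then kept a further 1 h in the dark on a heated microscope stage. Nuclear cyan fluorescence imaged with the DAPI filter set at 0 h and 2 h time points.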

[13] = Photorelease activity in PBS at pH 7.4 assessed as 3-bromo-2-(4-carbamimidoylphenyl)-1H-indole-6-carboxamidine release by measuring time at when peak observed at 50 uM in presence of CT-DNA illuminated with 3.1 J/cm^2 480 nm illumination for 20 mins by RP-HPLC analysis; format: functional
How it was run: (§4)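 Samples at 50 μM in PBS pH 7.4 were either kept 3 h at 37 °C in the dark or illuminated 20 min at 480 nm (450–495 nm filter, 3.1 J cm⁻²). Analysed by RP-HPLC on a C18 analytical column with absorbance at 345 nm; retention times recorded. n = 2 independent samples.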

[14] = Photorelease activity in PBS at pH 7.4 assessed as wintergreen release at 50 uM in presence of CT-DNA illuminated with 3.1 J/cm^2 480 nm illumination for 20 mins by RP-HPLC analysis; format: functional; how it was run: as §4
[15] = Photorelease activity in PBS at pH 7.4 assessed as 3-bromo-2-(4-carbamimidoylphenyl)-1H-indole-6-carboxamidine release by measuring increase in fluorescence intensity at 50 uM in presence of CT-DNA incubated for 3 hrs under dark condition by RP-HPLC analysis; format: functional; how it was run: as §4
[16] = Induction of ROS production in PBS at pH 7.4 at 1 uM irradiated with 480 nm 2.3 J/cm^2 light for 15 mins with 2-photon irradiation by DCFH2-DA probe based analysis; format: functional
[17] = as §2, with “HeLa” for “A549”; format: ADME, cell-based; how it was run: as §3
[18] = system: MCF7; experiment: Photocytotoxicity against human MCF7 cells assessed as reduction in cell viability incubated for 1 hr followed by washout and irradiation with 480 nm 2.3 J/cm^2 light for 15 mins and measured after 24 hrs by MTT assay; format: functional; conditions: MCF7, light or radiation study; how it was run: as §1
[19] = system: MCF7; experiment: Induction of ROS production in human MCF7 cells at 2 uM incubated for 1 hr in dark followed by irradiation with 480 nm 2.3 J/cm^2 light for 15 mins with 8 J/cm^2 UV irradiation for 5 mins by DCFH2-DA probe based analysis; format: functional, cell-based; conditions: time 80.0 min
How it was run: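 MCF7 cells incubated with compound (2 μM) 1 h in the dark, washed, loaded with 10 μM DCFH2DA for 30 min, washed. DCF green fluorescence imaged after 480 nm illumination (15 min, 2.3 J cm⁻²), then after added 365 nm UV (5 min, 8.0 J cm⁻²). Mean fluorescence intensity quantified.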

[20] = as §2, with “MCF7” for “A549”; format: ADME, cell-based; conditions: mcf7, 1 h; how it was run: as §3
[21] = system: MCF7; experiment: Photorelease activity in human MCF7 cells assessed as 3-bromo-2-(4-carbamimidoylphenyl)-1H-indole-6-carboxamidine release by measuring bright cyan fluorescence in nucleus at 3 uM incubated for 1 hr followed by illumination with 1.6 J/cm^2 for 10 mins by DAPI filter based analysis; format: ADME, cell-based; conditions: mcf7, 1.167 h, time 70 min
How it was run: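 MCF7 cells given compound (3 μM) for 1 h, washed once with PBS, imaged. DAPI filter set (ex 350–405, em 415–470 nm) used for Br-DAPI cyan signal; EGFP filter set (ex 450–495, em 500–550 nm) used for WinterGreen green signal. Cells imaged dark, then after 480 nm illumination (10 min, 1.6 J cm⁻²).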

[22] = system: MCF7; experiment: Photocytotoxicity against human MCF7 cells assessed as reduction in cell viability incubated for 1 hr followed by washout and irradiation with 480 nm 2.3 J/cm^2 light for 15 mins with 8 J/cm^2 UV irradiation for 5 mins and measured after 24 hrs by MTT assay; format: functional; conditions: MCF7, light or radiation study; how it was run: as §1

## N=C(N)c1ccc(-c2[nH]c3cc(C(=N)N)ccc3c2Br)cc1
[1]
  CC50: > 64 µM
[2]
  Activity: Active
[3]
  CC50: 7.6 µM
[4]
  Kd: 19 µM
[5]
  Activity: Active
[6]
  Drug uptake: Active
[7]
  Drug uptake: Active

## COC(=O)/N=C(/N)c1ccc2c(Br)c(-c3ccc(C(=N)N)cc3)[nH]c2c1
[8]
  Drug uptake: Active
[9]
  fold change (FC): 4

## CC1=CC(C)=[N+]2C1=C(COC(=O)/N=C(\N)c1ccc(-c3[nH]c4cc(C(=N)N)ccc4c3Br)cc1)c1c(C)cc(C)n1[B-]2(C)C
[1]
  CC50: > 16 µM
[10]
  Drug metabolism: Metabolite detected
[11]
  Stability: Stable
[12]
  Stability: Stable
[13]
  TIME: 0.533 h
[14]
  Drug metabolism: Metabolite not detected
[15]
  Drug metabolism: Metabolite not detected
[16]
  Activity: Active
[9]
  fold change (FC): 4
[17]
  Stability: Stable
[4]
  Kd: 10 µM
[18]
  CC50: 5.8 µM
[19]
  Activity: Active
[20]
  Stability: Stable
[21]
  Drug metabolism: Metabolite_Detected
[22]
  CC50: 0.6 µM
